# Screens as filed in PubChem.
# Compounds with a hit are over-represented: about 3.5% of the library has one in this group of screens.
# RGS4 inh: human RGS4 inhibition. HEK293 M3R/RGS4 inducible, Fluo-4 calcium flux; stronger effect = higher value; triggered by carbachol at its EC20. actives 0.45% (n = 310,000). B-score at 10 µM. AID 463165. P49798;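 active = B-score, a plate-corrected calcium signal, over three deviations above library mean, with baseline fluorescence within five deviations of library mean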;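 note: RGS4 expression induced by doxycycline in cells with stable M3 receptor; B-score is computed from the integrated fluorescence ratio over baseline after carbachol; higher B-score means a larger calcium signal and so more RGS4 inhibition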
# Target sequence (P49798 whole entry, looked up): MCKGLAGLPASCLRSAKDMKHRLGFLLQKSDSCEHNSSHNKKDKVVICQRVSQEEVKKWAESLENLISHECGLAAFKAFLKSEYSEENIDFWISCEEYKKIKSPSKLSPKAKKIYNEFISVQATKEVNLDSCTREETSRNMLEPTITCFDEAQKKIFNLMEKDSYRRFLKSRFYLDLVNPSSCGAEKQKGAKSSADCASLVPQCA
# MrgX1 PAM: human MrgX1 positive allosteric modulation, primary screen. Q96LB2. MrgX1-HEK293, Fluo-4 calcium flux, FDSS; stronger effect = higher value. B-score at 10 µM. actives 0.63% (n = 310,000). AID 588675;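 active = plate-corrected calcium response at least 3 library SD above typical, normal starting fluorescence, not activating the receptor alone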;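 note: compound read alongside a low EC10 to EC30 dose of BAM8-22 agonist; peak minus trough fluorescence over baseline measured at the second addition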
# Target sequence (Q96LB2 whole entry, looked up): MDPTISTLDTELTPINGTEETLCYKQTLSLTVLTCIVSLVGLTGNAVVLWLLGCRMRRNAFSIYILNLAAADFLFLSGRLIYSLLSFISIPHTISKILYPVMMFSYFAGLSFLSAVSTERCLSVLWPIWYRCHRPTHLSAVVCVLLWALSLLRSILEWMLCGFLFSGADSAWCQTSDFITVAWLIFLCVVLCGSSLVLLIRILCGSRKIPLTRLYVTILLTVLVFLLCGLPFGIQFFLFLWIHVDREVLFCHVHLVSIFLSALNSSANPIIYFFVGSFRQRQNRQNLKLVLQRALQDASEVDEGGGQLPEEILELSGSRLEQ
# MrgX1 agonist: agonists of human MrgX1 receptor | MrgX1-HEK293 cells, Fluo-4 calcium fluorescence, agonist mode; stronger effect = higher value | B-score at 10 µM | actives 0.44% (n = 310,000) | AID 588627;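 active = calcium response B-score plate-corrected fluorescence ratio at least 3 library SD, with starting fluorescence B-score inside 5 SD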
#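 Test system: HEK293 cells stably expressing human MrgX1 receptor; Input: fifteen thousand cells per well; Dosing: compound delivered in addition one of three; Schedule: overnight seeding, then 1 h dark dye loading; Technique: Fluo-4 NW calcium fluorescence; Measure: B-scored fluorescence response ratio; Controls: positive and negative controls per plate.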
# MrgX1 antagonist: antagonists of human MrgX1 receptor. Q96LB2. actives 1.3% (n = 310,000). MRGX1-HEK293 calcium flux, Fluo-4, BAM8-22 antagonism; stronger effect = lower value. B-score at 10 µM;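 active = calcium-response B-score plate-corrected more than 3 library SD below zero, starting fluorescence within 5 deviations, no agonist response on first addition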;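 note: peak minus trough fluorescence over baseline after final BAM8-22 challenge near maximal dose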
# RGS4 act: potentiators or activators of RGS4. HEK293 M3R/inducible RGS4, carbachol calcium flux Fluo4; stronger effect = lower value. B-score at 10 µM. actives 0.92% (n = 310,000). AID 463111;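 active = B-score of the integrated calcium signal more than 4 SD below the library mean, with starting fluorescence not abnormally high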;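 note: negative B-score means reduced calcium response which marks RGS4 activation or potentiation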
#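 test system = M3R-expressing HEK293 line, RGS4 induced by doxycycline | probe or stimulus = carbachol at ECmax as muscarinic agonist stimulus | timing = dye loading 30 min 37 °C, buffer rest 30 min RT | signal = calcium dye Fluo4 fluorescence | evaluation = B score from integrated fluorescence ratio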
# MrgX1 allo conf: human MrgX1 positive allosteric modulation, re-confirmation; MrgX1-HEK293, Fluo-4 calcium fluorescence, FDSS; actives 13% (n = 1,200); shares compounds with MrgX1 PAM; activation (ratio percentage), % at 10 µM;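 active = ratio at least 3 SD above the weak peptide control, stable starting fluorescence, no direct agonism earlier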;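 note: compound followed by low BAM8-22 agonist challenge near EC20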
# HEK293 Ca flux: MrgX1 antagonist counter-screen hit in parental HEK293 cells; fluorescence ratio F(max-min)/F0 at 10 µM; actives 2% (n = 4,000); Fluo-4 calcium fluorescence, FDSS; shares compounds with MrgX1 antagonist;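 active = duplicate-averaged calcium fluorescence ratio at least three times the standard deviation of buffer wells, a nonspecific response in parental cells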
# HEK293 Ca counter: activity in parental HEK293 cells without MrgX1; fluorescence ratio F(max-min)/F0 at 10 µM; shares compounds with MrgX1 antagonist; actives 0.4% (n = 4,000); parental HEK293 calcium flux, Fluo-4 fluorescence ratio; stronger effect = higher value;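 active = calcium fluorescence ratio, averaged over duplicates, at least 3 SD of the buffer-well ratio, meaning a nonspecific response in receptor-free cells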;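 note: untransfected parental HEK293 lacking MrgX1 used as counterscreen for MrgX1 allosteric activators; fluorescence change taken during the second addition on a kinetic imager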
# HEK293 Ca cntr2: counter-screen for MrgX1 activators: effect in parental HEK293 cells. shares compounds with MrgX1 antagonist. actives 8.7% (n = 4,000). fluorescence ratio F(max-min)/F0 at 10 µM. Fluo-4 calcium fluorescence (FDSS); stronger effect = higher value. AID 624115;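 active = calcium fluorescence ratio at least three times the spread of buffer wells, meaning a non-specific response in parental cells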
# Numbers without * were called inactive; i = inactive; nt = no result shown.
SMILES,RGS4 inh,MrgX1 PAM,MrgX1 agonist,MrgX1 antagonist,RGS4 act,MrgX1 allo conf,HEK293 Ca flux,HEK293 Ca counter,HEK293 Ca cntr2
NN=C(c1cccc([N+](=O)[O-])c1)c1cccc([N+](=O)[O-])c1,i,i,i,i,i,nt,nt,nt,nt
O=C(Nc1ccc(S(=O)(=O)N2CCOCC2)cc1)C1CC1,i,15*,i,i,i,i,i,i,i
O=C(COc1ccc(Br)cc1Cl)c1ccc[nH]1,i,9.7*,i,i,i,i,i,i,i
O=C(NC12CC3CC(CC(C3)C1)C2)c1cc(F)c(F)c(F)c1F,i,6.6*,i,i,i,i,i,i,i
Cc1ccccc1N1C(=O)C2C3CCC(O3)C2C1=O (stereo not given),i,19*,i,i,i,i,i,i,i
COc1ccc(-c2csc(NC(=O)C3CSC4(C)CCC(=O)N34)n2)cc1OC (stereo not given),i,11*,i,i,i,9.1%*,i,i,i
Cc1cc(/C=C2/NC(=O)NC2=O)c(C)n1-c1ccccn1,i,i,i,i,i,nt,nt,nt,nt
CCC(C)NC(=O)c1oc2ccc(S(=O)(=O)N3CCC4(CC3)OCCO4)cc2c1C (stereo not given),i,i,i,i,i,nt,nt,nt,nt
COc1cc2c(cc1OC)C1(Nc3c-2c(C)nn3-c2ccccc2)C(=O)Nc2ccccc21 (stereo not given),nt,6.7*,i,i,nt,i,i,i,i
Cc1ccc(S(=O)(=O)/N=C2/NC(=O)/C(=C\c3ccco3)S2)cc1,nt,i,i,i,nt,nt,nt,nt,nt
COc1ccccc1S(=O)(=O)Cc1ccc(C(=O)NCc2ccccc2)o1,i,i,i,i,i,nt,nt,nt,nt
O=C(COC(=O)c1ccc(NS(=O)(=O)c2ccc(Br)s2)cc1)NC1CCCC1,i,19*,i,i,i,i,i,i,i
Cc1ccc2[nH]c3c(=O)n(CC(=O)N4CC(C)CC(C)C4)ncc3c2c1 (stereo not given),i,i,i,i,i,nt,nt,nt,nt
CCCn1c(=O)c(C(=O)Nc2ccccc2)c(O)c2ccccc21,i,i,i,i,i,nt,nt,nt,nt
O=C(C1CC1)N1CCc2cc(Br)cc(S(=O)(=O)N3CCCCCC3)c21,i,11*,i,i,i,i,i,i,i
Cc1cc(C)c(NC(=O)CN2C(=O)NC3(CCCc4ccccc43)C2=O)c(Cl)c1 (stereo not given),i,i,i,i,i,nt,nt,nt,nt
O=C(COc1ccccc1)N1c2ccccc2Sc2ccccc21,i,i,i,i,i,nt,nt,nt,nt
COc1ccc(/C=C(\C#N)C(=O)OCC(=O)Nc2ccc(-c3nc4ccc(C)cc4s3)cc2)cc1,i,i,i,i,i,nt,nt,nt,nt
C=CCNc1nc(SCC=C)nc2ccsc12,i,7.4*,i,i,i,i,i,i,i
COc1ccc(N2CCN(CC(O)COCc3ccccc3)CC2)cc1 (stereo not given),i,7.7*,i,i,i,i,i,i,i
Cc1ccc(C(=O)N2CCCC(CCC(=O)N3CCN(c4ccccn4)CC3)C2)cn1 (stereo not given),i,i,i,i,i,nt,nt,nt,nt
CC1CCCCN1CCCNC(=O)CN1C(=O)c2cccnc2Oc2ccc(Cl)cc21 (stereo not given),i,i,i,i,i,nt,nt,nt,nt
O=C(CCc1ccccc1)NCc1ccc(F)cc1,i,i,i,i,i,nt,nt,nt,nt
COc1ccc(Cl)cc1NC(=O)c1nnn(CC(=O)Nc2ccc(C)c(C)c2)c1N,i,i,i,i,i,nt,nt,nt,nt
COc1ccc(C(=O)N=C2SC3CS(=O)(=O)CC3N2c2ccc(N(C)C)cc2)cc1OC (stereo not given),i,i,i,i,i,nt,nt,nt,nt
SMILES,RGS4 inh,MrgX1 PAM,MrgX1 agonist,MrgX1 antagonist,RGS4 act,MrgX1 allo conf,HEK293 Ca flux,HEK293 Ca counter,HEK293 Ca cntr2
Nc1cc(Cl)ccc1Oc1ccccc1,i,20*,i,i,i,i,i,i,i
O=C(Nc1ccc(NC(=O)c2cc3ccccc3o2)cc1)c1ccc2c(c1)OCCO2,i,i,i,i,i,nt,nt,nt,nt
Brc1ccc(NC(c2ccccc2)c2ccncc2)cc1 (stereo not given),i,i,i,i,i,nt,nt,nt,nt
C=CCN(CC=C)C(=S)NC(=O)c1ccc(C)c(Br)c1,i,8.3*,i,i,i,i,i,i,i
Cc1ccc(S(=O)(=O)CCc2nc3ccccc3[nH]2)cc1,i,i,i,i,i,nt,nt,nt,nt
COc1nc(NCCc2ccc(OC)c(OC)c2)nc(OC)n1,i,i,i,i,i,nt,nt,nt,nt
CCCn1c(=O)c(C(=O)NCCCc2ccccc2)c(O)c2ccccc21,i,6.8*,i,i,i,i,i,i,i
CCCc1nnc(NC(=O)CSc2nnc(-c3ccco3)n2C)s1,i,i,i,i,i,nt,nt,nt,nt
COC(CNC(=O)c1ccc(CS(=O)(=O)c2ccc(Br)cc2)o1)OC,i,i,i,i,i,nt,nt,nt,nt
Nc1nnnn1/N=C/c1ccccc1OCc1ccc(Cl)cc1,i,i,i,i,i,nt,nt,nt,nt
C=C(C)COc1ccc(-c2[nH]ncc2-c2ccccc2)c(O)c1,i,16*,i,i,i,14%*,i,i,i
CCCOc1ccc(C(=O)N/N=C/c2c[nH]c3ccc(Br)cc23)cc1,i,i,i,i,i,nt,nt,nt,nt
C=C/C(C)=C/C[C@H]1C(=C)CCC2[C@](C)(C(=O)O)CCC[C@@]21C (stereo not given in full),nt,7.4*,i,i,nt,i,i,i,i
Nc1nc(CCl)nc(N(c2ccccc2)c2ccccc2)n1,i,10*,i,i,i,i,i,i,i
Nc1ccc(Cl)cc1C(=O)OCC(=O)NC1CCS(=O)(=O)C1 (stereo not given),i,16*,i,i,i,i,i,i,i
O=C(NCc1ccc(F)cc1)C1CCCN(S(=O)(=O)c2ccc(-n3cnnn3)cc2)C1 (stereo not given),i,8*,i,i,i,i,i,i,i
